Measurements from ChEMBL document CHEMBL1671843, “Synthesis and SAR of Thiazolylmethylphenyl Glucoside as Novel C-Aryl Glucoside SGLT2 Inhibitors” (ACS Med Chem Lett, 2011).

What was measured:
[1] = tested on: Rattus norvegicus; experiment: Antidiabetic activity in Sprague-Dawley rat assessed as increase of urine volume at 10 mg/kg, po relative to control; type: functional
Outline: (§1)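 Normal Sprague-Dawley rats given a single oral dose (1 or 10 mg/kg) against vehicle controls. Urinary glucose excretion and urine volume were measured and expressed as fold over vehicle. Data are means ± SEM, compared to vehicle by one-way ANOVA with Dunnett's post hoc test.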

[2] = target: T1, Sodium/glucose cotransporter 2 (Homo sapiens, UniProt P31639); experiment: Inhibition of human SGLT2 expressed in CHO cells assessed as [14C]-alpha-methyl-D-glucopyranoside uptake after 2 hrs by liquid scintillation counting; type: cell-based
T1 sequence (P31639 whole entry): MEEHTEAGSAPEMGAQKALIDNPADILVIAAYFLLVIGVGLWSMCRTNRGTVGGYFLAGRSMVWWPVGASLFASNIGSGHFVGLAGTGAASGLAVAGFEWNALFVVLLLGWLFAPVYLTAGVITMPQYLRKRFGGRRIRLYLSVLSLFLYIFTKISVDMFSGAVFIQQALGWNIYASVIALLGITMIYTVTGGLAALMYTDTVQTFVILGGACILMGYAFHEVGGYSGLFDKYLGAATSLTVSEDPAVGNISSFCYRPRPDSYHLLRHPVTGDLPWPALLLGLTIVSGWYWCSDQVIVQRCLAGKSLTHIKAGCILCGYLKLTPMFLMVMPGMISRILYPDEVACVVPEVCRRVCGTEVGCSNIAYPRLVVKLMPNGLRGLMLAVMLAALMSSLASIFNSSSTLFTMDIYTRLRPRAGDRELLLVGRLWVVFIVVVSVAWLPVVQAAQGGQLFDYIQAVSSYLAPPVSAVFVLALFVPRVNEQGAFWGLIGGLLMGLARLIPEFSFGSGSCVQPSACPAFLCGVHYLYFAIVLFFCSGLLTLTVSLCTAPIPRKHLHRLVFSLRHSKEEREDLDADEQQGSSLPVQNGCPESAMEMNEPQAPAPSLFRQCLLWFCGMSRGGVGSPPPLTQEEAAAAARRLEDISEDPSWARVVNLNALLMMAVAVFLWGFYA
Outline: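 Sodium-dependent glucose transport assay against hSGLT2. IC50 was fitted by nonlinear regression. Values are from single determinations.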

[3] = tested on: Rattus norvegicus; experiment: Antidiabetic activity in Sprague-Dawley rat assessed as increase of urinary glucose excretion at 10 mg/kg, po relative to control; type: functional, Urine
Outline: (§2)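 Normal Sprague-Dawley rats received a single oral dose of 1 or 10 mg/kg. Urinary glucose excretion was measured and expressed as fold elevation in glucose disposal over vehicle-treated controls. Values are means ± SEM, compared with vehicle by one-way ANOVA with Dunnett's post hoc test. Urine volume was also recorded.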

[4] = Oral bioavailability in Sprague-Dawley rat at 5 mg/kg; type: ADME, organism-based; details: in vivo
Outline: (§3)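 Male Sprague-Dawley rats dosed orally at 5 mg/kg. Measured Cmax with time to Cmax, elimination half-life and oral bioavailability (F).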

[5] = tested on: Rattus norvegicus; experiment: Antidiabetic activity in Sprague-Dawley rat assessed as increase of urinary glucose excretion at 1 mg/kg, po relative to control; type: functional, Urine; outline: as §2
[6] = tested on: Rattus norvegicus; experiment: Antidiabetic activity in Sprague-Dawley rat assessed as increase of urine volume at 1 mg/kg, po relative to control; type: functional; outline: as §1
[7] = tested on: Rattus norvegicus; experiment: Antidiabetic activity in Sprague-Dawley rat assessed as increase of glucose disposal at 1 mg/kg, po relative to control; type: functional; outline: as §1
[8] = Elimination half life in Sprague-Dawley rat at 5 mg/kg, po; type: ADME, organism-based; parameters: dose 5 mg/kg, route oral; details: in vivo; outline: as §3
[9] = Cmax in Sprague-Dawley rat at 5 mg/kg, po after 0.38 hrs; type: ADME, organism-based; parameters: dose 5 mg/kg, route oral; details: in vivo; outline: as §3
[10] = tested on: Rattus norvegicus; experiment: Antidiabetic activity in Sprague-Dawley rat assessed as increase of glucose disposal at 10 mg/kg, po relative to control; type: functional; outline: as §1

SMILES | IC50 [2] [nM] | further results
OC[C@H]1O[C@@H](c2ccc(Cl)c(Cc3ncc(-c4ccco4)s3)c2)[C@H](O)[C@@H](O)[C@@H]1O | 0.72 | fold change (FC) [1]: 3.7; fold change (FC) [3]: 700; bioavailability [4]: 20.6%; fold change (FC) [5]: 230
CCCCCCCc1cnc(Cc2cc([C@@H]3O[C@H](CO)[C@@H](O)[C@H](O)[C@H]3O)ccc2Cl)s1 | 12.4 | 
CCCCOc1cnc(Cc2cc([C@@H]3O[C@H](CO)[C@@H](O)[C@H](O)[C@H]3O)ccc2Cl)s1 | 19.6 | 
OC[C@H]1O[C@@H](c2ccc(Cl)c(Cc3ncc(-c4ccccc4)s3)c2)[C@H](O)[C@@H](O)[C@@H]1O | 13.3 | 
OC[C@H]1O[C@@H](c2ccc(Cl)c(Cc3ncc(-c4ccc(-c5ccccc5)cc4)s3)c2)[C@H](O)[C@@H](O)[C@@H]1O | 9.31 | 
OC[C@H]1O[C@@H](c2ccc(Cl)c(Cc3ncc(-c4ccoc4)s3)c2)[C@H](O)[C@@H](O)[C@@H]1O | 1.57 | 
OC[C@H]1O[C@@H](c2ccc(Cl)c(Cc3ncc(-c4cccs4)s3)c2)[C@H](O)[C@@H](O)[C@@H]1O | 1.14 | 
OC[C@H]1O[C@@H](c2ccc(Cl)c(Cc3ncc(-c4ccsc4)s3)c2)[C@H](O)[C@@H](O)[C@@H]1O | 0.772 | fold change (FC) [6]: 2.5; fold change (FC) [7]: 160; half-life [8]: 2.51 h; Cmax [9]: 1540 ng/mL; fold change (FC) [1]: 4.2; bioavailability [4]: 15%; fold change (FC) [10]: 730
OC[C@H]1O[C@@H](c2ccc(Cl)c(Cc3ncc(-c4nccs4)s3)c2)[C@H](O)[C@@H](O)[C@@H]1O | 3.13 | 
O=C(O)c1cnc(Cc2cc([C@@H]3O[C@H](CO)[C@@H](O)[C@H](O)[C@H]3O)ccc2Cl)s1 | > 10000 | 
OC[C@H]1O[C@@H](c2ccc(Br)c(Cc3ncc(-c4ccsc4)s3)c2)[C@H](O)[C@@H](O)[C@@H]1O | 6.36 | 
OC[C@H]1O[C@@H](c2ccc(F)c(Cc3ncc(-c4ccsc4)s3)c2)[C@H](O)[C@@H](O)[C@@H]1O | 7.36 | 
OC[C@H]1O[C@@H](c2ccc(C(F)(F)F)c(Cc3ncc(-c4ccsc4)s3)c2)[C@H](O)[C@@H](O)[C@@H]1O | 14.6 | 
N#Cc1ccc([C@@H]2O[C@H](CO)[C@@H](O)[C@H](O)[C@H]2O)cc1Cc1ncc(-c2ccsc2)s1 | 140 | 
OC[C@H]1O[C@@H](c2ccc(Cl)c(Cc3cnc(-c4ccsc4)s3)c2)[C@H](O)[C@@H](O)[C@@H]1O | 1.11 | 
CCOc1ccc(Cc2cc([C@@H]3O[C@H](CO)[C@@H](O)[C@H](O)[C@H]3O)ccc2Cl)cc1 [DAPAGLIFLOZIN] |  | fold change (FC) [6]: 5.7; bioavailability [4]: 88%
